The values below come from ChEMBL document CHEMBL3856196, “3-(Benzodioxan-2-ylmethoxy)-2,6-difluorobenzamides bearing hydrophobic substituents at the 7-position of the benzodioxane nucleus potently inhibit methicillin-resistant Sa and Mtb cell division” (Eur J Med Chem, 2016).

Values after ≈ are worked out from the molar mass of the structure shown. Active and inactive are the calls of the source. No cut-off for these calls is given here.

Data set [1] in a line: Cytotoxicity against human MRC5 cells assessed as reduction in cell viability after 24 hrs by MTT assay. Type of data set: toxicity, cell-based. Conditions: mrc5, 24 h. A digest of the protocol:
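MRC-5 lung fibroblasts (DMEM, 10% heat-inactivated calf serum, 37 °C, 5% CO₂) at 10⁴ cells/well were exposed 24 h to twofold serial dilutions in DMEM. Then 1 mg/ml MTT in serum-free DMEM for 3 h, DMSO solubilisation, A570. Cytotoxicity % = 100 − (sample OD/untreated OD) × 100; TD₅₀/TD₉₀ are concentrations cutting viability 50/90%.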
Background: Tetrazolium assays rely on reduction of a dye to a coloured formazan, in cell work by metabolically active cells.

A short description of data set [2]: Therapeutic index, ratio of TD90 for human MRC5 cells to MBC for […] Staphylococcus aureus ATCC 29213. Type of data set: cell-based. The note with it: read-out: TI. The method in brief: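 Ratio of TD₉₀ (MTT assay on MRC-5, 24 h exposure) to MBC against MRSA ATCC 29213 (LB tube assay, wash-out and overnight regrowth by OD600).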
For data set [3], the system named is Staphylococcus aureus. Put plainly: Antibacterial activity against […] Staphylococcus aureus ATCC 29213 after 16 hrs by spectrophotometric analysis. Type of data set: functional. The note with it: ATCC 29213, 16 h.
Data set [4] relates to Enterococcus faecalis. Put plainly: Antibacterial activity against vancomycin-susceptible Enterococcus faecalis clinical isolates after 24 hrs by CLSI […] broth microdilution method. Type of data set: functional. Conditions: for MBC: read-out: MBC99.9. A digest of the protocol:
(§1)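 CLSI broth microdilution on clinical isolates. Log-phase bacteria in saline at 1–2 × 10⁵ CFU/mL were mixed with compounds diluted in LB, final 0.097–100 μg/mL, for 24 h at 37 °C. MIC is the lowest concentration with total growth inhibition. For MBC, clear wells were plated on sheep-blood agar for 18 h; >99.9% kill versus untreated control. Triplicate.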

Data set [5] concerns Staphylococcus aureus. The experiment in a line: Antibacterial activity against methicillin-susceptible Staphylococcus aureus clinical isolates after 24 hrs by CLSI […] broth microdilution method. Type of data set: functional. The note with it: for MBC: read-out: MBC99.9. A digest of the protocol:
as §1
A general note: Broth dilution looks for growth in wells or tubes with falling amounts of substance.

Data set [6] has as its system Enterococcus faecalis. Put plainly: Antibacterial activity against vancomycin-resistant Enterococcus faecalis clinical isolates after 24 hrs by CLSI […] broth microdilution method. The note with it: for MBC: read-out: MBC99.9. Type of data set: functional. A digest of the protocol: as §1
Data set [7] relates to Staphylococcus aureus. The experiment in a line: Antibacterial activity against methicillin-resistant Staphylococcus aureus clinical isolates after 24 hrs by CLSI […] broth microdilution method. Type of data set: functional. Conditions: for MBC: read-out: MBC99.9. The method in brief:
as §1

Data set [8] concerns the target T1, Cell division protein FtsZ (Staphylococcus aureus) (UniProt P0A031).
T1 sequence (whole entry): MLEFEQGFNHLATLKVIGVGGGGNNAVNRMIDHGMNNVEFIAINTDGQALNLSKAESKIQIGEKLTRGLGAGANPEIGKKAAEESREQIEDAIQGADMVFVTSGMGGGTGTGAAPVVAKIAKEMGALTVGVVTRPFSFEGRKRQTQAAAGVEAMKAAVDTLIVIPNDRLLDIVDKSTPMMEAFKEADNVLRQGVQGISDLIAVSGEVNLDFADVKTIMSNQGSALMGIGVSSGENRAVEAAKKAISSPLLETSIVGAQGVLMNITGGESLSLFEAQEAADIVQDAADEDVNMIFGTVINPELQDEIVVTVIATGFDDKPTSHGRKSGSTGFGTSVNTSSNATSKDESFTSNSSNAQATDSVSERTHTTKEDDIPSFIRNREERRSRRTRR
Put plainly: Inhibition of Staphylococcus aureus FtsZ assessed as bacterial swelling at 0.5 ug/ml after overnight incubation by phase-contrast light microscopic analysis. A digest of the protocol:
(§2)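 S. aureus grown overnight with compound at levels starting from the previously determined MIC. Untreated cultures served as negative control. Examined by phase-contrast microscopy at 630×.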

The target of data set [9] is T1, Cell division protein FtsZ (Staphylococcus aureus). The experiment in a line: Inhibition of Staphylococcus aureus FtsZ assessed as increase in cell volume at 0.5 ug/ml after overnight incubation by phase-contrast light microscopic analysis. The method in brief:
as §2

Data set [10] shares this target. The experiment in a line: Inhibition of Staphylococcus aureus FtsZ assessed as cellular desegregation at 0.5 ug/ml after overnight incubation by phase-contrast light microscopic analysis. A digest of the protocol: as §2
Data set [11] has the same target. Put plainly: Inhibition of Staphylococcus aureus FtsZ assessed as alteration in septum formation at 0.5 ug/ml after 16 hrs by transmission electron microscopic analysis. A digest of the protocol:
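S. aureus at 10⁹ cells/ml grown 16 h at 37 °C with compound, untreated control included. Cells were pelleted at 3100 × g for 5 min, fixed in 2.5% glutaraldehyde in 0.1 M Na cacodylate pH 7.4 for 1 h at 4 °C, post-fixed in 1% OsO₄ for 1 h at 4 °C, and examined by TEM for septum and ultrastructure.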

For data set [12], the system named is Mycolicibacterium smegmatis. Put plainly: Inhibition of FtsZ polymerization in GFP-tagged Mycobacterium smegmatis assessed as presence of elongated cells with enlarged bacterial pole at 4 ug/ml by fluorescence-based microscopic analysis. A digest of the protocol: (§3)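 GFP-expressing M. smegmatis or M. tuberculosis grown at subMIC concentrations on glass coverslips in 7H9/ADC/Tween 80. Cells were fixed with phosphate-buffered 4% paraformaldehyde and examined by fluorescence microscopy at 100× for cell morphology.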

In data set [13] the test system is Mycobacterium tuberculosis. Put plainly: Antitubercular activity against Mycobacterium tuberculosis H37Rv by Alamar blue assay. Type of data set: functional. The method in brief:
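M. tuberculosis in 7H9 medium with ADC and 0.05% Tween 80; MIC by microplate Alamar Blue assay.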

Data set [14] relates to Staphylococcus aureus. Put plainly: Antibacterial activity against methicillin-susceptible Staphylococcus aureus. Type of data set: functional.
In data set [15] the test system is Mycobacterium tuberculosis. Put plainly: Inhibition of FtsZ polymerization in GFP-tagged Mycobacterium tuberculosis assessed as presence of elongated cells with enlarged bacterial pole at 4 ug/ml by fluorescence-based microscopic analysis. The method in brief: as §3
Data set [16] relates to Staphylococcus aureus. The experiment in a line: Antibacterial activity against Staphylococcus aureus. Type of data set: functional.

Take `C=Cc1ccc2c(c1)OC(COc1ccc(F)c(C(N)=O)c1F)CO2` (stereo not given): the TD90 in data set [1] was greater than 800 µg/mL. Besides, the selectivity ratio in [2] was greater than 640. For the same molecule, in the data set on Staphylococcus aureus [3], the MBC is 1.25 µg/mL (≈ 3.6 µM) and the minimum inhibitory concentration (MIC) (commonly the least concentration at which growth counts as inhibited) amounted to 0.625 µg/mL (≈ 1.8 µM).
As to `NC(=O)c1c(F)ccc(OCC2COc3ccccc3C2)c1F` (stereo not given), in the data set on Staphylococcus aureus [3], the MBC was determined as 100 µg/mL (≈ 313 µM) and it took 100 µg/mL (≈ 313 µM) to inhibit growth (MIC).
Turning to `NC(=O)c1c(F)ccc(OCC2COc3ccc(I)cc3O2)c1F` (stereo not given), the MIC90 – broadly, the lowest concentration that inhibits either 90% of growth or 90% of the strains tested, depending on the study – against Enterococcus faecalis [4] was 6.25 µg/mL (≈ 14 µM); in the data set on Staphylococcus aureus [5], 0.78 µg/mL; against Enterococcus faecalis [6] it was 6.25 µg/mL (≈ 14 µM); in the data set on Staphylococcus aureus [7] it was 0.39 µg/mL. Also, the MBC came out at 12.5 µg/mL (≈ 28 µM) in the data set on Enterococcus faecalis [4]; 3.12 µg/mL in the data set with Staphylococcus aureus [5]; 25 µg/mL (≈ 55.9 µM) in the data set on Enterococcus faecalis [6]; 1.56 µg/mL (≈ 3.49 µM) in the data set with Staphylococcus aureus [7]; 0.625 µg/mL (≈ 1.4 µM) against Staphylococcus aureus [3]. Also, in data set [1], the TD90 was greater than 800 µg/mL. In [2], the selectivity ratio is greater than 1280. Moreover, the MIC against Staphylococcus aureus [3] was 0.313 µg/mL (≈ 0.7 µM).
Consider `NC(=O)c1c(F)ccc(OCC2COc3ccc(Br)cc3O2)c1F` (stereo not given), for which the TD90 in data set [1] was greater than 800 µg/mL. Further, the selectivity ratio in [2] was greater than 1280. In the data set on Staphylococcus aureus [3], this molecule gave an MBC of 0.625 µg/mL (≈ 1.56 µM) and an MIC of 0.625 µg/mL (≈ 1.56 µM).
In turn, `NC(=O)c1c(F)ccc(OC(CO)COc2ccccc2)c1F` (stereo not given) came in with a minimum inhibitory concentration (MIC) with Staphylococcus aureus [3] greater than 100 µg/mL.
Turning to `NC(=O)c1c(F)ccc(OCc2ccc3c(c2)OCCO3)c1F`, in the data set on Staphylococcus aureus [3], the MBC turned out to be 100 µg/mL (≈ 311 µM) and inhibition of growth (MIC) required 100 µg/mL (≈ 311 µM).
`C#Cc1ccc2c(c1)OC(COc1ccc(F)c(C(N)=O)c1F)CO2` (stereo not given): the inhibition entry in data set [8], in [9] and in data set [10] was “Active” in each case. Further, the TD90 in data set [1] worked out at 400 µg/mL. Further, the selectivity ratio in data set [2] was 640. In the data set on Staphylococcus aureus [3], this molecule showed an MBC of 0.625 µg/mL (≈ 1.81 µM). Besides, 0.313 µg/mL (≈ 0.906 µM) was the least that counted as inhibitory against Staphylococcus aureus [3] (MIC).
Consider `NC(=O)c1c(F)ccc(OCC2COc3ccc(C(F)(F)F)cc3O2)c1F` (stereo not given), for which, in the data set on Staphylococcus aureus [3], the MBC was found to be 2.5 µg/mL (≈ 6.42 µM) and the MIC turned out to be 2.5 µg/mL (≈ 6.42 µM).
With `NC(=O)c1c(F)ccc(OC[C@@H]2COc3ccc(Cl)cc3O2)c1F`, the MIC90 in the data set with Enterococcus faecalis [4] came to 25 µg/mL (≈ 70.3 µM); with Staphylococcus aureus [5], 0.5 µM; in the data set with Enterococcus faecalis [6], 25 µg/mL (≈ 70.3 µM); in the data set with Staphylococcus aureus [7], 1 µM; in the data set with Staphylococcus aureus [14], 0.7 µM (≈ 0.249 µg/mL). The MBC in the data set with Enterococcus faecalis [4] was 50 µg/mL (≈ 141 µM); in the data set with Staphylococcus aureus [5], 1 µM; with Enterococcus faecalis [6], 50 µg/mL (≈ 141 µM); with Staphylococcus aureus [7] it was 0.78 µg/mL (≈ 2.19 µM). The inhibition entry in data set [11], in [9], in [12] and in data set [15] was “Active” in each case. Besides, in data set [13], the minimum inhibitory concentration (MIC) was 8 µg/mL (≈ 22.5 µM).
Consider `NC(=O)c1c(F)ccc(OCC2COc3ccccc3O2)c1F` (stereo not given), for which the minimal inhibitory concentration (MIC) amounted to 5 µg/mL (≈ 15.6 µM) against Staphylococcus aureus [16] and 16 µg/mL (≈ 49.8 µM) in data set [13]. Moreover, the MIC90 turned out to be 25 µg/mL (≈ 77.8 µM) against Enterococcus faecalis [4], 3.12 µg/mL with Staphylococcus aureus [5], 25 µg/mL (≈ 77.8 µM) against Enterococcus faecalis [6] and 3.12 µg/mL with Staphylococcus aureus [7]. Also, the MBC with Enterococcus faecalis [4] is 50 µg/mL (≈ 156 µM); in the data set with Staphylococcus aureus [5], 12.5 µg/mL; in the data set with Enterococcus faecalis [6], 50 µg/mL (≈ 156 µM); in the data set with Staphylococcus aureus [7], 6.25 µg/mL (≈ 19.5 µM).
In the data set on Staphylococcus aureus [3], `N#Cc1ccc2c(c1)OC(COc1ccc(F)c(C(N)=O)c1F)CO2` (stereo not given) registered an MBC of 2.5 µg/mL (≈ 7.22 µM) and a minimum inhibitory concentration (MIC) of 1.25 µg/mL (≈ 3.61 µM).
